Test results taken from publication PMC5014782 (Diabetes Therapy, 2016).
“Also recorded” adds a separate entry of the source. Where two headings read alike, the source gives them in different places. Marks after values point to notes of the source that are not given here.

Legend:
[1] = tested on: patients with type 2 diabetes mellitus; assay: Exposure–response analysis for efficacy; type: in vivo, human; details: for Target of the maximal response for FPG and HbA1c obtained: after 24 weeks
Summary of the method: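 NONMEM population PK/PD turnover model fitted to 25,361 FPG and 22,012 HbA1c values from 4065 patients, placebo arms included, in three Phase II and four Phase III trials of ≥12 weeks. AUCss drives FPG elimination through a non-linear Emax term, and FPG changes drive HbA1c production. Steady-state baseline assumed. Covariates on Gmax include eGFR and baseline FPG. Precision checked by bootstrap.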

[2] = Population pharmacokinetic analysis; type: in vivo, human
Summary of the method: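 NONMEM 7.2 two-compartment model with lagged first-order absorption (lag fixed at 0.5 h) and first-order elimination. Fitted to 12,503 plasma concentrations from 2761 patients given oral doses of 1–100 mg once daily in ten Phase I–III studies; placebo excluded and first-hour samples dropped. eGFR by the MDRD formula, with a reference patient at eGFR 100 mL/min/1.73 m2. Bootstrap precision check.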

[3] = tested on: patients with type 2 diabetes mellitus; details: cited from earlier work; for Placebo-corrected reduction in HbA1c / Reduction in FPG: Phase III
[4] = Japanese patients with T2DM and renal impairment; subjects with renal impairment; cited from earlier work
[5] = tested on: patients with type 2 diabetes mellitus; assay: Exposure–response analysis for safety/tolerability; type: in vivo, human; details: empagliflozin therapy compared with placebo-treated patients; OR (95% CI)
Summary of the method: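 Logistic regression (R glm, binomial, logit link) of dichotomous patient-level adverse-event endpoints, each counted as any event during study. Endpoints: confirmed hypoglycemia (plasma glucose <3.9 mM and/or assistance required), and UTI, genital infection and volume depletion defined by 73, 89 and 8 preferred terms. Covariates enter additively with steady-state AUC relative to reference. Odds ratios computed for empagliflozin treatment.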

[6] = tested on: patients with type 2 diabetes mellitus; type: in vivo, human; details: 24 weeks, median (2.5th, 97.5th percentile)
[7] = eGFR 15 mL/min/1.73 m^2 vs reference patient with eGFR 100 mL/min/1.73 m^2

Increase in typical AUCss [2, 7]: 88.1%
Reduction in CL/F [2, 7]: 46.8%
Increase in typical AUCss ([2]; eGFR 30 mL/min/1.73 m^2 vs reference patient with eGFR 100 mL/min/1.73 m^2): 49.2%
Increase in typical AUCss ([2]; eGFR 60 mL/min/1.73 m^2 vs reference patient with eGFR 100 mL/min/1.73 m^2): 18.5%
Increase in mean AUCss ([2]; eGFR ≥60 mL/min/1.73 m^2 vs reference eGFR 100 mL/min/1.73 m^2): ≤ 20%
Vd/F ([2]; human, plasma, oral): 3.14 L
first-order ka ([2]; typical value given the reference covariates): 0.196 L/h
SMILES: OC[C@H]1O[C@@H](c2ccc(Cl)c(Cc3ccc(O[C@H]4CCOC4)cc3)c2)[C@H](O)[C@@H](O)[C@@H]1O [empagliflozin]
Target of the maximal response for FPG and HbA1c obtained ([1]; once daily dose of approximately 10 mg): 80%
Target of the maximal response for FPG and HbA1c obtained ([1]; once daily dose of approximately 25 mg): 90%
Efficacy (effect on FPG) maintained in renal impairment ([1]; eGFR as low as 30 mL/min/1.73 m^2): nearly half the maximal effect
Once daily dose whose median exposure corresponds to AUC50 ([1]; once daily dose): around 3 mg
Increase in exposure (AUCss) in renal impairment ([2]; patients with (severe) renal impairment): less than twofold increase in exposure; also recorded: increased less than twofold; also recorded: increase in exposure less than twofold
Placebo-corrected reduction in HbA1c ([3]; add-on therapy, 10 mg): −0.4% to −0.7%
Reduction in FPG ([3]; add-on therapy, 10 mg): −0.9 to −1.5 mM
Placebo-corrected reduction in HbA1c ([3]; add-on therapy, 25 mg): −0.5% to −0.7%
Reduction in FPG ([3]; add-on therapy, 25 mg): −1.2 to −1.8 mM
Placebo-corrected reduction in HbA1c ([3]; monotherapy, 10 mg): −0.7%
Reduction in FPG ([3]; monotherapy, 10 mg): -1.7 mM
Placebo-corrected reduction in HbA1c ([3]; monotherapy, 25 mg): −0.9%
Reduction in FPG ([3]; monotherapy, 25 mg): -2.0 mM
Effect on HbA1c as add-on to existing antidiabetic therapy ([3]; patients with T2DM and stage 2 or 3 CKD): significant reductions in HbA1c
Effect on HbA1c ([3]; patients with severe renal impairment (stage 4 CKD)): no reduction in HbA1c was observed
Increase in exposure for patients with renal impairment [4]: less than twofold
OR for UTI [5]: 0.941 (0.687, 1.29)
OR for genital infection [5]: 5.08 (2.77, 9.34)
OR for hypoglycemia [5]: 1.11 (0.811, 1.52)
OR for volume depletion [5]: 1.44 (0.517, 4.01)
Median change from baseline in glycated hemoglobin, Observed ([6]; 10 mg, eGFR 30–60 mL/min/1.73 m^2 (study 10), five patients): −0.90 (−1.81, 0.12)^a
Median change from baseline in glycated hemoglobin, Observed ([6]; 10 mg, eGFR 45–60 mL/min/1.73 m^2 (study 10), five patients): −0.90 (−1.81, 0.12)^a
Median change from baseline in glycated hemoglobin, Observed ([6]; 10 mg, eGFR 60–90 mL/min/1.73 m^2 (study 10)): −0.40 (−1.70, 0.76)
Median change from baseline in glycated hemoglobin, Observed ([6]; 10 mg, elderly (75–85 years)): −0.65 (−2.44, 0.40)
Median change from baseline in glycated hemoglobin, Observed ([6]; 25 mg, eGFR 30–45 mL/min/1.73 m^2 (study 10)): −0.30 (−1.83, 1.43)
Median change from baseline in glycated hemoglobin, Observed ([6]; 25 mg, eGFR 30–60 mL/min/1.73 m^2 (study 10)): −0.40 (−2.00, 1.25)
Median change from baseline in glycated hemoglobin, Observed ([6]; 25 mg, eGFR 45–60 mL/min/1.73 m^2 (study 10)): −0.40 (−1.97, 0.88)
Median change from baseline in glycated hemoglobin, Observed ([6]; 25 mg, eGFR 60–90 mL/min/1.73 m^2 (study 10)): −0.70 (−1.64, 0.90)
Median change from baseline in glycated hemoglobin, Observed ([6]; 25 mg, elderly (75–85 years)): −0.50 (−2.03, 0.60)
